Assay results pooled from the literature.
Target: NT-3 growth factor receptor (NTRK3, Homo sapiens, UniProt Q16288)

Structure (SMILES)	effect on	mode	technique	tested at	endpoint	value
CC(C)(C)c1nc2c(s1)c1nc(N)ncc1c1ccc(NS(=O)(=O)c3c(F)cccc3F)c(F)c12	enzyme activity	inhibitor	radiometric	1 µM	remaining activity	82%
O=C(Nc1ccc2[nH]ncc2c1)c1cccc(NC(=S)Nc2cc(C(F)(F)F)cc(C(F)(F)F)c2)c1	enzyme activity	inhibitor	FRET	1 µM	inhibition	11.8%
O=C1NC(=O)c2cc(Nc3ccc(F)cc3)c(Nc3ccc(F)cc3)cc21	cell-free assay	–	–	0.5 µM	remaining signal	95.6%
O=C(Nc1cccc(Cl)c1)Nc1cccc(C(=O)Nc2ccc3[nH]ncc3c2)c1	enzyme activity	inhibitor	FRET	1 µM	inhibition	19.7%
CN(C(=O)c1ccccc1)c1cc(N(C)c2ccc3c(c2)CCc2ccc(C(=O)NCCN4CCOCC4)cc2C3=O)ccc1F	cell-free assay	–	competition with immobilised ligand	1 µM	remaining binding	90%
O=C(Nc1ccc(I)cc1)Nc1cccc(C(=O)Nc2ccc3[nH]ncc3c2)c1	enzyme activity	inhibitor	FRET	1 µM	inhibition	14.6%
Nc1ncnc2occ(-c3ccc(NC(=O)Nc4cc(C(F)(F)F)ccc4F)cc3)c12	cell-free assay	–	–	20 µM	remaining signal	0.25%
C[C@@H]1CCN(C(=O)CC#N)C[C@@H]1N(C)c1ncnc2[nH]ccc12	cell-free assay	–	–	0.5 µM	remaining signal	90%
C[C@@]1(Cc2ccc(C#N)cc2)C(=O)N(c2cc(Cl)cc(Cl)c2)c2ncc(C(=O)NC3(c4nc(C5CCC5)no4)CC3)n21	cell-free assay	–	competition with immobilised ligand	1 µM	remaining binding	100%
Cc1ccc(NC(=O)c2ccc(C)c(C(F)(F)F)c2)cc1C#Cc1nn(C2CCC(O)CC2)c2ncnc(N)c12 (stereo not shown)	cell-free assay	–	–	10 µM	remaining signal	17%
CN(C)c1ncnc(-c2ccc3nc(Nc4cc(CN5CCN(C(=O)CC(F)(F)F)CC5)ccn4)[nH]c3c2)c1Cl	cell-free assay	–	competition with immobilised ligand	1 µM	remaining binding	61%
O=C(Nc1ccc(Cl)cc1)Nc1cccc(C(=O)Nc2ccc3[nH]ncc3c2)c1	enzyme activity	inhibitor	FRET	1 µM	inhibition	15.4%
COc1cc2ncnc(Nc3ccc(F)c(Cl)c3)c2cc1OCCCN1CCOCC1	cell-free assay	–	–	0.5 µM	remaining signal	103%
O=C(Nc1cccc(C(=O)Nc2ccc3[nH]ncc3c2)c1)Nc1ccccc1Cl	enzyme activity	inhibitor	FRET	1 µM	inhibition	27.4%
Cc1noc([C@H]2C[C@@H](c3ccc(C(F)(F)F)cc3)CN(C(=O)N3CCS(=O)(=O)C3)C2)n1	cell-free assay	–	competition with immobilised ligand	1 µM	remaining binding	100%
O=C(Nc1ccc(C(F)(F)F)cc1)Nc1cccc(C(=O)Nc2ccc3[nH]nc(-c4ccccc4)c3c2)c1	enzyme activity	inhibitor	FRET	1 µM	inhibition	12.9%
O=C1Nc2ccc(Cl)cc2C1=Cc1cc(Cl)c(O)c(Cl)c1	cell-free assay	–	–	0.5 µM	remaining signal	44.8%
O=C(Nc1cccc(C(=O)Nc2ccc3[nH]ncc3c2)c1)Nc1cccc(C(F)(F)F)c1	enzyme activity	inhibitor	FRET	1 µM	inhibition	26.6%
Cc1cc(NC(=O)c2cccc3cc(-c4cccc5[nH]nc(N)c45)ccc23)ccc1F	enzyme activity	inhibitor	–	0.1 µM	activity vs control	90%
CCCCN(CCCC)C(=O)CN1C[C@H](c2cc(OC)c3c(c2)OCO3)[C@@H](C(=O)O)[C@@H]1CC(C)(C)CCC	cell-free assay	–	competition with immobilised ligand	1 µM	remaining binding	50.5%
O=C(Nc1cccc(C(=O)Nc2ccc3[nH]ncc3c2)c1)Nc1ccccc1F	enzyme activity	inhibitor	FRET	1 µM	inhibition	26.3%
O=C(NC[C@@H]1[C@H]2CN(C(=O)OCc3cc(C(F)(F)F)cc(C(F)(F)F)c3)C[C@@H]12)c1ccc2[nH]nnc2c1	cell-free assay	–	competition with immobilised ligand	1 µM	remaining binding	91%
O=C(Nc1cnn(-c2csc(C(=O)NC3COC3)c2)c1)Nc1c(F)cccc1Cl	enzyme activity	inhibitor	–	5 µM	remaining activity	38.6%
COCCOc1nc(-c2ccc(Cl)nc2)nc2c1CN(C(=O)c1ncn3ccccc13)CC2	cell-free assay	–	competition with immobilised ligand	0.1 µM	remaining binding	100%
Cc1ccc(C(=O)NCc2ccsc2)cc1C#Cc1cn(C(C)C)c2ncnc(N)c12	enzyme activity	inhibitor	–	1 µM	activity vs control	29%
